From paper PMC4398657 (Bioorganic & medicinal chemistry, 2015)
Marks after values point to notes of the source that are not given here. One block for each molecule: values may come before it.

Legend:
[1] = tested on: wild-type E. coli (AB1157); experiment: Checkerboard assay: minimum potentiation concentration; type: cell-based, Escherichia coli; details: potentiation of LVX and PIP, antibiotic not separated
[2] = tested on: outer membrane of E. coli strain deficient in AcrAB (HN1159); experiment: Nitrocefin influx; type: cell-based, Escherichia coli
[3] = tested on: transmembrane proton gradient, E. coli NCM3722; experiment: LacY permease-dependent uptake and accumulation of [3H]-TMG; type: cell-based, Escherichia coli; details: concentrations up to 20 µM
Outline: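 Whole E. coli cells take up [methyl-³H] β-D-thiogalactopyranoside through the LacY permease, and accumulation depends on proton motive force. The tracer stock was 1 mCi/ml at a specific activity of 7 Ci/mmol. Accumulated radiolabel was measured in the presence of test compound to estimate disruption of the transmembrane proton gradient.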

[4] = tested on: AcrB (AcrAB-TolC in E. coli); experiment: Cell-based assay of kinetic parameters; design: species or system Escherichia coli; details: manuscript in preparation
[5] = Murine liver microsome stability; type: in vitro ADME, mouse; details: % remaining after 60 min at 37 °C in the presence of NADPH; 25 µM compound
Outline: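 Pooled mouse liver microsomes (0.5 mg/mL final) with test compound at 25 µM final, in 100 mM potassium phosphate pH 7.4 and 3 mM MgCl₂, with or without 2 mM NADPH (no-NADPH as control); 1 h at 37 °C; stopped with an equal volume of acetonitrile with 0.1% TFA. Value is the compound peak-area ratio of +NADPH to no-NADPH.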

[6] = tested on: wild-type E. coli (AB1157); details: antibacterial activity of the EPI alone; cited from earlier work

Compound: CC1(C)Cc2c(C#N)c(SCC(=O)c3ccccc3)nc(N3CCOCC3)c2CO1 [Compound 12c]
- EPI potency / MPC4 in words [1]: inactive

Compound: CC1(C)Cc2c(C#N)c(SCC(O)c3ccccc3)nc(N3CCOCC3)c2CO1 (stereo not drawn) [Compound 12d, 6-(2-hydroxy-2-phenylethylthio)-5-cyano-3,3-dimethyl-8-morpholino-3,4-dihydro-1H-pyrano[3,4-c]pyridine]
- EPI potency / MPC4 in words [1]: inactive

Compound: CC1(C)Cc2c(C#N)c(SCCC#N)nc(N3CCOCC3)c2CO1 [Compound 20a]
- EPI potency / MPC4 in words [1]: inactive

Compound: COc1cccc(CCSc2nc(N3CCOCC3)c3c(c2C#N)CC(C)(C)OC3)c1 [Compound 20f]
- rate of nitrocefin influx [2]: none of the compounds increased the rate of nitrocefin influx
- inhibition of uptake and accumulation of 3H-TMG [3]: none of the analogs significantly inhibited uptake and accumulation

Compound: COCCN1CCN(c2nc(SCCc3ccc(OC)cc3)c(C#N)c3c2COC(C)(C)C3)CC1 [Compound 21f]
- inhibition of uptake and accumulation of 3H-TMG [3]: none of the analogs significantly inhibited uptake and accumulation

Compound: COCCN1CCN(c2nc(SCCc3ccc(OC)c(OC)c3)c(C#N)c3c2COC(C)(C)C3)CC1 [Compound 21g]
- inhibition of uptake and accumulation of 3H-TMG [3]: none of the analogs significantly inhibited uptake and accumulation

Compound: CC(=O)Nc1ccc(CCSc2nc(N3CC(C)OC(C)C3)c3c(c2C#N)CC(C)(C)OC3)cc1 (stereo not drawn) [Compound 22f, 6-(4-acetamidophenethylthio)-5-cyano-3,3-dimethyl-8-(2,6-dimethyl-4-morpholino)-3,4-dihydro-1H-pyrano[3,4-c]pyridine]
- potency against AcrB relative to MBX2319 [4]: at least 20 fold
- MLMS [5]: 0 ^* %

- MLMS [5]: 0 ^* %
Compound: CC1CN(c2nc(SCCc3ccc(NC(=O)C(F)(F)F)cc3)c(C#N)c3c2COC(C)(C)C3)CC(C)O1 (stereo not drawn) [Compound 22g, 6-[4-(2,2,2-trifluoroacetamido)phenethylthio]-5-cyano-8-(2,6-dimethylmorpholino)-3,3-dimethyl-3,4-dihydro-1H-pyrano[3,4-c]pyridine]

Compound: C=CC(=O)Nc1ccc(CCSc2nc(N3CC(C)OC(C)C3)c3c(c2C#N)CC(C)(C)OC3)cc1 (stereo not drawn) [Compound 22i, 6-(4-acrylamidophenethylthio)-5-cyano-3,3-dimethyl-8-(2,6-dimethyl-4-morpholino)-3,4-dihydro-1H-pyrano[3,4-c]pyridine]
- EPI potency / MPC4 in words [1]: submicromolar
- inhibition of uptake and accumulation of 3H-TMG [3]: none of the analogs significantly inhibited uptake and accumulation

Compound: CC1CN(c2nc(SCCc3ccc(NC(=N)N)cc3)c(C#N)c3c2COC(C)(C)C3)CC(C)O1 (stereo not drawn) [Compound 22k, 6-(4-guanidinophenethylthio)-5-cyano-3,3-dimethyl-8-(2,6-dimethyl-4-morpholino)-3,4-dihydro-1H-pyrano[3,4-c]pyridine]
- EPI potency / MPC4 in words [1]: submicromolar
- inhibition of uptake and accumulation of 3H-TMG [3]: none of the analogs significantly inhibited uptake and accumulation

Compound: CC1(C)Cc2c(C#N)c(SCCc3ccccc3)nc(N3CCOCC3)c2CO1 [MBX2319, 3,3-dimethyl-5-cyano-8-morpholino-6-(phenethylthio)-3,4-dihydro-1H-pyrano[3,4-c]pyridine]
- MIC [6]: ≥ 100 µM
